Assay results: ChEMBL document CHEMBL5661974, “Pharmacologic characterization of a potent inhibitor of class I phosphatidylinositide 3-kinases” (Cancer Res, 2007)
Calls of active or inactive are those of the source. No cut-off for these calls is given here.

Tests used:
U-87 MG [1] = settings: Homo sapiens, time 24.0 hrs
[2] = Tmax in BALB/C mouse spleen at 2.5 mg/kg, iv by LC-MS/MS analysis; assay type: ADME, organism-based
Outline: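 Female BALB/c mice, 6–8 weeks old, given 2.5 mg/kg i.v. in 10% DMSO, 0.5% Tween 20 in saline. Plasma came from serial bleeds; tissues were homogenized in 2 or 3 volumes PBS. Samples were methanol-precipitated with an analogue internal standard, then LC-MS/MS by multiple reaction monitoring against an 8-point external calibration of 2–20,000 nmol/L. Parameters came from WinNonlin noncompartmental analysis, model 201 for plasma and model 200 for tissues.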

[3] = Antitumor activity against PIK3CA mutant human […] cells xenografted female Ncr model assessed as T/C at 100 mg/kg, ip administered twice a daily for 16 days relative to control; assay type: functional; settings: time 16 day
HCT-116 [4] = experiment: Antitumor activity against PIK3CA mutant human HCT-116 cells xenografted female Ncr model assessed as T/C at 30 mg/kg, ip administered once a daily for 21 days relative to control; assay type: functional; settings: time 21 day
U-87 MG [5] = settings: Homo sapiens, time 24.0 hrs; remark: listed apart in the source
HCT-116 [6] = experiment: Antitumor activity against PIK3CA mutant human HCT-116 cells xenografted female Ncr model assessed as body weight loss at 30 mg/kg, ip administered once a daily for 14 days relative to control; settings: time 14 day
MDA-MB-468 = experiment: Antitumor activity against PTEN null human MDA-MB-468 cells xenografted female Ncr model assessed as body weight loss at 30 mg/kg, ip administered once a daily for 14 days relative to control; settings: time 14 day
OVCAR-3 [7] = settings: Homo sapiens, dose 100.0 mg/kg, route ip
U-87 MG [8] = experiment: Antitumor activity against PTEN null human U-87MG cells xenografted female Ncr model assessed as T/C at 40 mg/kg, ip administered once a daily for 14 days relative to control; assay type: functional, U-87MG ATCC; settings: time 14 day
OVCAR-3 [9] = experiment: Antitumor activity against human OVCAR-3 cells xenografted female Ncr model assessed as T/C at 15 mg/kg, ip administered daily for 15 days relative to control; assay type: functional; settings: time 15 day
OVCAR-3 [10] = settings: Homo sapiens, dose 100.0 mg/kg, route ip, time 750.0 min
MDA-MB-435 = experiment: Antitumor activity against ERB-B2 overexpressing human MDA-MB-435 cells xenografted female Ncr model assessed as T/C at 30 mg/kg, ip administered twice a daily for 14 days relative to control; assay type: functional; settings: time 14 day
[11] = Drug metabolism in human microsomes incubated for 30 mins by LC-MS/MS analysis; assay type: ADME, Microsome; settings: read-out: Drug metabolism
Outline: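 Mouse or human microsomes incubated 30 min with inhibitor at 1 or 10 μmol/L. Metabolite detection by LC-MS/MS on an ion trap, with a 10–90% methanol gradient over 6 min and scan range 50–1,000 amu.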

U-87 MG [12] = settings: Homo sapiens, time 4.0 hrs

For `Oc1cccc(-c2nc(N3CCOCC3)c3oc4ncccc4c3n2)c1` [PI-103], the inhibition (U-87 MG [1]) was “Active”, the Tmax [2] was 4.98 min and the T/C [3] was 36%. For the same compound, the T/C (HCT-116 [4]) was 98.6%, the inhibition (U-87 MG [5]) was “Active” and the Body weight loss (HCT-116 [6]) was under 15%. For the same compound, the Body weight loss (MDA-MB-468) was under 15%, the inhibition (OVCAR-3 [7]) was “Active” and the T/C (U-87 MG [8]) was 89.1%. The T/C (OVCAR-3 [9]) was 61%, the inhibition (OVCAR-3 [10]) was “Active” and the T/C (MDA-MB-435) was 69.8%. For the same compound, the metabolised at 0.5 h [11] was over 70% and the inhibition (U-87 MG [12]) was “Active”.
